Data published in ChEMBL document CHEMBL1817619, “Synthesis and antimicrobial activity of (E) stilbene derivatives” (Bioorg Med Chem, 2011).
Calls of active or inactive are those of the source. No cut-off for these calls is given here.

Columns and labels:
Micrococcus luteus = test: Antibacterial activity against Micrococcus luteus ATCC 381 at 10 mg/ml after 24 to 72 hrs by agar diffusion method; assay type: functional, organism-based
Outline: (§1)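 Bacterial plates: nutrient broth (8 g/l) with 1.5% agar, seeded at 45 °C with spores or vegetative cells to 10^6 cfu/ml. Compounds were dissolved in methanol at 10 mg/ml and applied to 6 mm paper discs, which were dried and laid on the plates. Inhibition zone diameter (mm) and type (complete or incomplete) were scored after 24–72 h.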

Botrytis cinerea = test: Antifungal activity against Botrytis cinerea FSU 883 at 10 mg/ml after 24 to 72 hrs by agar diffusion method; assay type: functional, organism-based
Outline: (§2)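 Fungal plates: malt extract/yeast extract (HA) medium with 1.5% agar, seeded at 45 °C with spores or yeast cells to 10^5 cfu/ml. Compounds in methanol at 10 mg/ml were loaded onto 6 mm paper discs and dried before placement. Inhibition zone diameter (mm) and complete or incomplete inhibition were recorded after 24–72 h.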

NIH3T3 = test: Cytotoxicity against mouse NIH/3T3 cells after 96 hrs by sulforhodamine-B colorimetric assay; assay type: cell-based; conditions: NIH3T3, 96 h
Outline: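 Exponentially growing mouse embryonic fibroblasts were seeded and treated 24 h later with serial dilutions for 96 h; DMSO or DMF stayed at or below 0.5%. Cells were fixed with 10% TCA at 4 °C, stained with 0.4% SRB for about 20 min, washed with 1% acetic acid, solubilised in Tris base, and read at 570 nm. Survival is relative to untreated controls. IC50 was obtained by linear interpolation across the 50% line; three independent experiments.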

[1] = tested on: Enterobacter cloacae subsp. dissolvens; test: Antibacterial activity against Enterobacter dissolvens ATCC 222 at 10 mg/ml after 24 to 72 hrs by agar diffusion method; assay type: functional, organism-based; outline: as §1
Brevibacillus brevis = test: Antibacterial activity against Bacillus brevis ATTC 9999 at 10 mg/ml after 24 to 72 hrs by agar diffusion method; assay type: functional, organism-based; outline: as §1
Bacillus subtilis = test: Antibacterial activity against Bacillus subtilis ATTC 6633 at 10 mg/ml after 24 to 72 hrs by agar diffusion method; assay type: functional, organism-based; outline: as §1
Eremothecium coryli = test: Antifungal activity against Nematospora coryli ATCC 10647 at 10 mg/ml after 24 to 72 hrs by agar diffusion method; assay type: functional, organism-based; outline: as §2
[2] = tested on: Colletotrichum graminicola; test: Antifungal activity against Colletotrichum graminicola M2 at 10 mg/ml after 24 to 72 hrs by agar diffusion method; assay type: functional, organism-based; outline: as §2
Rhizomucor miehei = test: Antifungal activity against Mucor miehei FSU 769 at 10 mg/ml after 24 to 72 hrs by agar diffusion method; assay type: functional, organism-based; outline: as §2
Penicillium chrysogenum = test: Antifungal activity against Penicillium notatum FSU 2721 at 10 mg/ml after 24 to 72 hrs by agar diffusion method; assay type: functional, organism-based; outline: as §2

| Structure (SMILES) | Activity (Micrococcus luteus) | Activity (Botrytis cinerea) | IC50 (NIH3T3) | Activity [1] | Activity (Brevibacillus brevis) | Activity (Bacillus subtilis) | Activity (Eremothecium coryli) | Activity [2] | Activity (Rhizomucor miehei) | Activity (Penicillium chrysogenum) |
| --- | --- | --- | --- | --- | --- | --- | --- | --- | --- | --- |
| Oc1ccc(/C=C/c2cc(O)cc(O)c2)cc1 [RESVERATROL] | Active | inactive | > 30 µM | inactive | inactive | – | – | – | – | – |
| Oc1ccc(O)c(/C=C/c2ccc(O)c(O)c2)c1 | – | – | > 30 µM | inactive | – | – | – | – | – | – |
| COc1cc(/C=C/c2ccc(O)cc2)cc(OC)c1 [PTEROSTILBENE] | – | inactive | 12.2 µM | inactive | Active | – | – | – | – | – |
| COc1cc(F)c(/C=C/c2cc(O)ccc2O)cc1O | Active | – | 21.1 µM | inactive | Active | Active | – | – | – | – |
| Oc1ccccc1/C=C/c1cc(F)c(F)c(F)c1 | Active | Active | > 30 µM | inactive | Active | Active | Active | Active | Active | Active |
| COc1ccc(OC)c(/C=C/c2ccc(O)cc2)c1 | – | inactive | 7.4 µM | inactive | Active | – | – | – | – | – |
| Oc1cccc(/C=C/c2cc(O)cc(O)c2)c1 | Active | – | > 30 µM | inactive | Active | Active | – | – | – | – |
| COc1cc(/C=C/c2cccc(O)c2)cc(OC)c1F | Active | – | 11.8 µM | inactive | Active | Active | – | – | – | – |
| COc1ccc(/C=C/c2ccc(OC)c(O)c2)c(OC)c1 | – | – | 2.1 µM | – | – | – | – | – | – | – |
| Oc1cccc(/C=C/c2cc(O)ccc2O)c1 | Active | – | 10.5 µM | inactive | Active | Active | – | – | – | – |
| COc1ccc(/C=C/c2cccc(O)c2)c(OC)c1 | Active | – | 19.6 µM | inactive | Active | Active | – | – | – | – |
| Oc1ccc(/C=C/c2cc(F)c(F)c(F)c2)cc1 | – | inactive | 6.9 µM | inactive | Active | – | Active | – | – | – |
| COc1cc(/C=C/c2ccccc2O)cc(OC)c1F | Active | – | 14.8 µM | inactive | Active | Active | – | – | – | – |
| COc1ccc(/C=C/c2ccccc2O)c(OC)c1 | Active | – | > 30 µM | inactive | Active | Active | – | – | – | – |
| Oc1cccc(/C=C/c2cc(F)c(F)c(F)c2)c1 | Active | – | > 30 µM | inactive | Active | Active | – | – | Active | – |
| Oc1ccc(/C=C/c2cc(O)c(F)c(O)c2)cc1 | – | inactive | > 30 µM | inactive | Active | – | – | – | – | – |
| COc1ccc(/C=C/c2ccc(O)cc2)c(OC)c1 | – | inactive | 8.2 µM | inactive | Active | – | – | – | – | – |
| CN(C)[C@@H]1C(O)=C(C(N)=O)C(=O)[C@@]2(O)C(O)=C3C(=O)c4c(O)cccc4[C@@](C)(O)[C@H]3C[C@@H]12 | – | – | – | – | Active | – | – | – | – | – |
| Oc1cccc(/C=C/c2cc(O)c(F)c(O)c2)c1 | Active | – | > 30 µM | inactive | Active | Active | – | – | – | – |
| COc1ccc(OC)c(/C=C/c2cccc(O)c2)c1 | Active | – | 25.8 µM | inactive | Active | Active | – | – | – | – |
| COc1ccc(/C=C/c2cc(O)ccc2O)cc1O | – | – | > 30 µM | inactive | – | – | – | – | – | – |
| COc1cc(/C=C/c2cccc(O)c2)cc(OC)c1 | Active | – | > 30 µM | inactive | Active | Active | – | – | – | – |
| Oc1ccc(O)c(/C=C/c2ccccc2O)c1 | Active | – | 12.4 µM | inactive | Active | Active | – | – | – | – |
| COc1cc(/C=C/c2ccc(OC)c(O)c2)cc(OC)c1 | – | – | 0.2 µM | – | – | – | – | – | – | – |
| Oc1ccc(/C=C/c2cc(O)ccc2O)cc1 | – | inactive | 9.6 µM | inactive | Active | – | – | – | – | – |
| COc1cc(/C=C/c2ccc(O)cc2)cc(OC)c1F | – | inactive | 11.5 µM | inactive | Active | – | – | – | – | – |
